# Results taken from ChEMBL document CHEMBL4152354, “A reusable magnetic nickel nanoparticle based catalyst for the aqueous synthesis of diverse heterocycles and their evaluation as potential anti-bacterial agent” (2018).
# Tests used:
# Assay type in all cases: functional
# Bacillus cereus [1] = assay: Antibacterial activity against Bacillus cereus MTCC 430 assessed as zone of inhibition at 100 uL after 24 hrs by agar well-diffusion method
# Summary of the method: (§1)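 Mueller-Hinton agar plates swabbed with a bacterial suspension adjusted to 1.5×10^8 CFU/ml. Each 5 mm well received 100 µl of compound, and plates were incubated at 37°C for 24 h. Chloramphenicol (30 mcg) was the positive control and DMSO the negative control. Inhibition zones around wells were measured manually, in triplicate.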
# Salmonella enterica = assay: Antibacterial activity against Salmonella enterica MTCC 735 assessed as zone of inhibition at 100 uL after 24 hrs by agar well-diffusion method
# Klebsiella pneumoniae [2] = assay: Antibacterial activity against Klebsiella pneumoniae MTCC 109 assessed as zone of inhibition at 100 uL after 24 hrs by agar well-diffusion method; summary of the method: as §1
# Streptococcus pyogenes = assay: Antibacterial activity against Streptococcus pyogenes MTCC 1925 assessed as zone of inhibition at 100 uL after 24 hrs by agar well-diffusion method; summary of the method: as §1
# Escherichia coli = assay: Antibacterial activity against Escherichia coli MTCC 730 assessed as zone of inhibition at 100 uL after 24 hrs by agar well-diffusion method; summary of the method: as §1
# Klebsiella pneumoniae [3] = assay: Antibacterial activity against Klebsiella pneumoniae MTCC 109 after 18 hrs by TTC staining based broth microdilution method; conditions: MTCC 109, 18 h
# Summary of the method: (§2)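 Broth microdilution in Mueller-Hinton broth. 50 µl of inoculum from a 0.5 McFarland suspension was added to 50 µl of compound, giving final concentrations of 0.024–400 mg/ml in DMSO. Sealed plates were incubated at 37°C for 18 h, then 50 µl of 0.5% TTC was added for 1 h in the dark. MIC was the lowest concentration with no visible growth (well stays clear). Triplicate; mean ± SD.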
# Bacillus cereus [4] = assay: Antibacterial activity against Bacillus cereus MTCC 430 after 18 hrs by TTC staining based broth microdilution method; conditions: MTCC 430, 18 h; summary of the method: as §2
smiles,measurement,setting,value
O=C(N[C@H](CO)[C@H](O)c1ccc([N+](=O)[O-])cc1)C(Cl)Cl [CHLORAMPHENICOL],inhibition zone (IZ),Bacillus cereus [1],22 mm
same,inhibition zone (IZ),Salmonella enterica,17 mm
same,inhibition zone (IZ),Klebsiella pneumoniae [2],33 mm
same,inhibition zone (IZ),Streptococcus pyogenes,36 mm
same,inhibition zone (IZ),Escherichia coli,35 mm
same,MIC,Klebsiella pneumoniae [3],90 µg/mL
same,MIC,Bacillus cereus [4],90 µg/mL
